This is an account of results in ChEMBL document CHEMBL4828745, “Discovery and Structure-Activity Relationships of Quinazolinone-2-carboxamide Derivatives as Novel Orally Efficacious Antimalarials” (J Med Chem, 2021).

In brackets after ≈: the same amount, converted by molar mass.

Data set [1] can be described thus: Cytotoxicity against human HEK293 cells assessed as cell viability incubated for 72 hrs by Alamar blue assay. The format is cell-based. An outline of the steps: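 HEK293 cells handled with the same incubation, compound addition and timing as the 72 h parasite assay. Alamar Blue, diluted in growth medium, was incubated 4 h at 37 °C/5% CO2, then 20 h at room temperature before plate read.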

Another data set has as its system Plasmodium falciparum. As to the kind of experiment: Antiplasmodial activity against Plasmodium falciparum 3D7 infected in human erythrocyte assessed as intraerythrocytic growth inhibition incubated for 72 hrs by DAPI-staining based imaging analysis. The format is functional, organism-based. The following applies: 3D7, 72 h. The procedure, abridged: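 P. falciparum 3D7 cultured in RPMI1640 with hypoxanthine, HEPES, 2.5 mg/mL AlbuMAX II and 5% human serum. Sorbitol-synchronized rings exposed 72 h at 37 °C under 5% CO2/5% O2, then DAPI-stained with saponin/Triton X-100 for 8 h in the dark. High-content imaging with spot detection. Duplicate points. Reference antimalarials run in each assay.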

Data set [2] can be described thus: Intrinsic clearance in rat liver microsomes at […] by LC-MS/MS analysis. Format: ADME, Microsome. The procedure, abridged:
(§1)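 Liver microsomes (human, mouse or rat) at 0.4 mg/mL protein, 37 °C, with an NADPH-regenerating system. Compound at 0.25 or 0.5 μM. Acetonitrile/diazepam quench, LC-MS quantitation. CLint from the first-order degradation rate constant.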

Data set [3] is described as follows: Kinetic solubility of the compound in pH 6.5 phosphate buffer by nephelometry. The format is physicochemical. To be noted: read-out: Kinetic_solubility. An outline of the steps:
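DMSO stock spiked into pH 6.5 phosphate buffer (1% DMSO final). After 30 min, solubility range estimated by nephelometry.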

Data set [4] can be described thus: Intrinsic clearance in human liver microsomes at […] by LC-MS/MS analysis. The format is ADME, Microsome. The procedure, abridged: as §1

For the compound `CCc1cccc(CNC(=O)c2nc3c(OC)ccc(COCc4ccc(C(=O)O)cc4)c3c(=O)[nH]2)c1`, in data set [1], the CC50 at 72 h was greater than 20 µM. Further, the IC50 in the data set on Plasmodium falciparum was determined as 1.89 µM.
For `CC(C)c1cccc(CNC(=O)c2nc3ccc(F)c(OCCc4ccc(C(=O)O)cc4)c3c(=O)[nH]2)c1`, in data set [1], the CC50 at 72 h is greater than 20 µM. Moreover, the IC50 with Plasmodium falciparum was found to be 1.16 µM.
For `COc1cccc(CNC(=O)c2nc3ccc(F)c(OCCc4ccc(C(=O)O)cc4)c3c(=O)[nH]2)c1` the same measures were greater than 20 µM and 2.38 µM.
As to `CCc1cccc(CNC(=O)c2nc3cccc(COc4ccc(CC(=O)O)cc4)c3c(=O)[nH]2)c1`, the CC50 at 72 h in data set [1] was greater than 20 µM. The concentration for half-maximal inhibition (IC50) with Plasmodium falciparum is greater than 20 µM.
For the compound `CCNC(=O)c1ccc(CCOc2c(F)ccc3nc(C(=O)NCc4cccc(CC)c4)[nH]c(=O)c23)cc1`, the CC50 at 72 h in data set [1] is greater than 20 µM. Besides, in the data set on Plasmodium falciparum, the IC50 was greater than 20 µM.
Take `CCc1cccc(CNC(=O)c2nc3ccc(Br)c(COCc4ccc(C(=O)O)cc4)c3c(=O)[nH]2)c1`: the CC50 at 72 h in data set [1] was greater than 20 µM. Further, the concentration for half-maximal inhibition (IC50) in the data set on Plasmodium falciparum is greater than 20 µM.
Take `O=C(O)c1ccc(COCc2cccc3nc(C(=O)NCc4ccccc4)[nH]c(=O)c23)cc1`: the CC50 at 72 h in data set [1] was greater than 20 µM. For the same compound, the IC50 with Plasmodium falciparum turned out to be 0.28 µM.
As to `CCc1cccc(CNC(=O)c2nc3cccc(COc4ccc(C(=O)O)cc4)c3c(=O)[nH]2)c1`, in data set [1], the half-maximal cytotoxic concentration (CC50) at 72 h is greater than 20 µM. In addition, the IC50 in the data set on Plasmodium falciparum is greater than 20 µM.
As to `CCc1cccc(CNC(=O)c2nc3ccc(F)c(COc4ccc(CC(=O)O)cc4)c3c(=O)[nH]2)c1`, the CC50 at 72 h in data set [1] was greater than 20 µM. Further, the IC50 with Plasmodium falciparum is greater than 20 µM.
For `CCc1cccc(CNC(=O)c2nc3cccc(COCc4cccc(C(=O)O)c4)c3c(=O)[nH]2)c1`, in data set [1], the cytotoxic concentration (CC50) at 72 h was greater than 20 µM. In addition, the half-maximal inhibitory concentration (IC50) in the data set on Plasmodium falciparum stood at 1.58 µM.
As to `CCc1cccc(CNC(=O)c2nc3ccc(OC)c(COCc4ccc(C(=O)O)cc4)c3c(=O)[nH]2)c1`, the CC50 at 72 h in data set [1] is greater than 20 µM. Further, the IC50 with Plasmodium falciparum was greater than 20 µM.
`CCc1cccc(CNC(=O)c2nc3ccc(COCc4ccc(C(=O)O)cc4)cc3c(=O)[nH]2)c1`: the 50% cytotoxic concentration (CC50) at 72 h in data set [1] was greater than 20 µM. Also, in the data set with Plasmodium falciparum, the half-maximal inhibitory concentration (IC50) is 1.62 µM.
In the case of `CCc1cccc(CNC(=O)c2nc3cccc(COCc4ccc(C(N)=O)cc4)c3c(=O)[nH]2)c1`, the cytotoxic concentration (CC50) at 72 h in data set [1] is greater than 20 µM. Also, the IC50 in the data set on Plasmodium falciparum is 0.31 µM. Further, the CLH in data set [2] is 636 uL/ml.millig; in data set [4], 83 uL/ml.millig. For the same compound, the solubility kinetic in data set [3] is less than 3.1 µg/mL.
`COc1cccc(CNC(=O)c2nc3ccc(F)c(OCCc4ccc(N)cc4)c3c(=O)[nH]2)c1`: the 50% cytotoxic concentration (CC50) at 72 h in data set [1] was greater than 20 µM. Also, the IC50 in the data set with Plasmodium falciparum was greater than 20 µM.
As to `CCc1cccc(CNC(=O)c2nc3c(Cl)ccc(COCc4ccc(C(=O)O)cc4)c3c(=O)[nH]2)c1`, the cytotoxic concentration (CC50) at 72 h in data set [1] is greater than 20 µM. In the data set on Plasmodium falciparum, the IC50 turned out to be 0.16 µM.
Regarding `CCc1cccc(NC(=O)c2nc3ccc(F)c(OCCc4ccc(C(=O)O)cc4)c3c(=O)[nH]2)c1`, the 50% cytotoxic concentration (CC50) at 72 h in data set [1] was greater than 20 µM. Moreover, the IC50 with Plasmodium falciparum worked out at 3.19 µM.
Consider `O=C(O)c1ccc(CCOc2c(F)ccc3nc(C(=O)NCc4cccc(C5CC5)c4)[nH]c(=O)c23)cc1`, for which, in data set [1], the cytotoxic concentration (CC50) at 72 h is greater than 20 µM. Further, the IC50 in the data set with Plasmodium falciparum is 4.76 µM.
Take `CCc1cccc(C(C)NC(=O)c2nc3ccc(F)c(OCCc4ccc(C(=O)O)cc4)c3c(=O)[nH]2)c1` (stereo not drawn): in data set [1], the 50% cytotoxic concentration (CC50) at 72 h is greater than 20 µM. Also, in the data set on Plasmodium falciparum, the IC50 is 5.13 µM.
With `O=C(O)c1ccc(COCc2cccc3nc(C(=O)NCc4cccc(C(F)(F)F)c4)[nH]c(=O)c23)cc1`, the half-maximal cytotoxic concentration (CC50) at 72 h in data set [1] was greater than 20 µM. The concentration for half-maximal inhibition (IC50) with Plasmodium falciparum amounted to 0.41 µM. Also, the CLH in data set [2] is reported as 42 uL/ml.millig; in data set [4], 7 uL/ml.millig.
Regarding `CCc1cncc(CNC(=O)c2nc3cccc(COCc4ccc(C(=O)O)cc4)c3c(=O)[nH]2)c1`, the half-maximal cytotoxic concentration (CC50) at 72 h in data set [1] was greater than 20 µM. In the data set on Plasmodium falciparum, the half-maximal inhibitory concentration (IC50) was found to be 0.55 µM. Moreover, the CLH in data set [2] turned out to be 78 uL/ml.millig; in data set [4], 13 uL/ml.millig. Further, the solubility kinetic in data set [3] came to 1.6 µg/mL (≈ 3.39 µM).
With `CCc1cccc(CNC(=O)c2nc3c(COCc4ccc(C(=O)O)cc4)cccc3c(=O)[nH]2)c1`, the CC50 at 72 h in data set [1] is greater than 20 µM. In addition, in the data set on Plasmodium falciparum, the concentration for half-maximal inhibition (IC50) was greater than 20 µM.
For the compound `COc1cc(CNC(=O)c2nc3ccc(F)c(OCCc4ccc(C(=O)O)cc4)c3c(=O)[nH]2)ccc1F`, the CC50 at 72 h in data set [1] was greater than 20 µM. Also, the IC50 in the data set with Plasmodium falciparum was found to be 1.9 µM.
For `CCc1cccc(CN(C)C(=O)c2nc3ccc(F)c(OCCc4ccc(C(=O)O)cc4)c3c(=O)[nH]2)c1`, the CC50 at 72 h in data set [1] was greater than 20 µM. Moreover, the IC50 with Plasmodium falciparum is greater than 20 µM.
On to `CCc1ccc(CNC(=O)c2nc3cccc(COCc4ccc(C(=O)O)cc4)c3c(=O)[nH]2)cc1`, for which the CC50 at 72 h in data set [1] is greater than 20 µM. Also, the IC50 in the data set on Plasmodium falciparum worked out at 0.073 µM.
Turning to `CCc1cccc(CNC(=O)c2nc3ccc(F)c(COc4ccc(C(=O)O)cc4)c3c(=O)[nH]2)c1`, the CC50 at 72 h in data set [1] is greater than 20 µM. Moreover, the half-inhibitory concentration (IC50) in the data set on Plasmodium falciparum was found to be 6.97 µM.
As to `CCc1cccc(CNC(=O)c2nc3ccc(Cl)c(COCc4ccc(C(=O)O)cc4)c3c(=O)[nH]2)c1`, in data set [1], the CC50 at 72 h was greater than 20 µM. Further, in the data set with Plasmodium falciparum, the IC50 was greater than 20 µM.
For the compound `CCc1cccc(C(C)NC(=O)c2nc3cccc(COCc4ccc(C(=O)O)cc4)c3c(=O)[nH]2)c1` (stereo not drawn), the CC50 at 72 h in data set [1] was greater than 20 µM. For the same compound, in the data set on Plasmodium falciparum, the concentration for half-maximal inhibition (IC50) amounted to 5.94 µM.
For `CCc1cccc(CNC(=O)c2nc3ccc(F)c(OCCc4ccc(C(N)=O)cc4)c3c(=O)[nH]2)c1` the same measures were greater than 20 µM and greater than 20 µM.
Regarding `CCc1cccc(CNC(=O)c2nc3ccc(F)c(COCc4ccc(C(=O)O)cc4)c3c(=O)[nH]2)c1`, in data set [1], the 50% cytotoxic concentration (CC50) at 72 h was greater than 20 µM. Moreover, in the data set with Plasmodium falciparum, the IC50 amounted to 4.46 µM.
As for `CCc1cccc(CNC(=O)c2nc3c(F)ccc(COCc4ccc(C(=O)O)cc4)c3c(=O)[nH]2)c1`, the cytotoxic concentration (CC50) at 72 h in data set [1] was greater than 20 µM. In the data set with Plasmodium falciparum, the concentration for half-maximal inhibition (IC50) came to 0.054 µM.
For `CCc1ccccc1CNC(=O)c1nc2ccc(F)c(OCCc3ccc(C(=O)O)cc3)c2c(=O)[nH]1`, in that order: greater than 20 µM and greater than 20 µM.
Take `O=C(O)c1ccc(CCOc2c(F)ccc3nc(C(=O)NCc4cccc(OCC5CC5)c4)[nH]c(=O)c23)cc1`: the CC50 at 72 h in data set [1] is greater than 20 µM. Further, the IC50 with Plasmodium falciparum worked out at 1.67 µM.
For the compound `COc1cccc(CNC(=O)c2nc3ccc(F)c(OCCc4ccccc4)c3c(=O)[nH]2)c1`, the half-maximal cytotoxic concentration (CC50) at 72 h in data set [1] is greater than 20 µM. The IC50 in the data set with Plasmodium falciparum was greater than 20 µM.
In the case of `CCc1cccc(CNC(=O)c2nc3cc(COCc4ccc(C(=O)O)cc4)ccc3c(=O)[nH]2)c1`, the CC50 at 72 h in data set [1] is greater than 20 µM. Moreover, the IC50 in the data set with Plasmodium falciparum was greater than 20 µM.
As for `COc1cccc(CNC(=O)c2nc3cccc(COCc4ccc(C(=O)O)cc4)c3c(=O)[nH]2)c1`, the CC50 at 72 h in data set [1] was greater than 20 µM. The IC50 in the data set on Plasmodium falciparum was determined as 0.18 µM.
Consider `Cc1cc(CNC(=O)c2nc3ccc(F)c(OCCc4ccc(C(=O)O)cc4)c3c(=O)[nH]2)ccc1F`, for which the cytotoxic concentration (CC50) at 72 h in data set [1] is greater than 20 µM. In addition, in the data set with Plasmodium falciparum, the 50% inhibitory concentration (IC50) is 0.59 µM.
As to `CCc1ccc(CNC(=O)c2nc3ccc(F)c(OCCc4ccc(C(=O)O)cc4)c3c(=O)[nH]2)cc1`, the 50% cytotoxic concentration (CC50) at 72 h in data set [1] was greater than 20 µM. Moreover, in the data set with Plasmodium falciparum, the IC50 came out at 1.16 µM.
For `CCc1cccc(CNC(=O)c2nc3cccc(CSCc4ccc(C(=O)O)cc4)c3c(=O)[nH]2)c1` the same measures were greater than 20 µM and 5.54 µM.
With `CCc1ccnc(CNC(=O)c2nc3cccc(COCc4ccc(C(=O)O)cc4)c3c(=O)[nH]2)c1`, the 50% cytotoxic concentration (CC50) at 72 h in data set [1] is greater than 20 µM. The IC50 in the data set on Plasmodium falciparum was 0.89 µM.
For `CCc1cccc(CNC(=O)c2nc3cccc(CN(C)Cc4ccc(C(=O)O)cc4)c3c(=O)[nH]2)c1`, in that order: greater than 20 µM and 1.15 µM.
